Values belong to the molecule of their own block, whether it stands above or below them. Where a SMILES comes first, the peptide text is derived from it.
Experiments:
[1] = target: T1, PDZ2 (second PDZ domain, 1361-1456) from human PTP1E/PTPL1 (Homo sapiens, UniProt Q12923); experiment: NMR titration binding affinity of peptide to PDZ2
T1 sequence (Q12923 1361-1456): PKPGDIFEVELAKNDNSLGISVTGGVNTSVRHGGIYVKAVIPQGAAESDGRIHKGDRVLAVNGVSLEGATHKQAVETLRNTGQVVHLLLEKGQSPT
Procedure, shortened: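 NMR titration of test peptide into PDZ2 expressed in E. coli BL21(DE3), 1 mM, in 150 mM NaCl, 50 mM sodium phosphate pH 6.8, 10% D2O, at 25 °C on 500/600 MHz spectrometers. Protein concentration by UV absorbance at 280 nm; Kd derived from titration.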

[2] = target: T1, PDZ2 (second PDZ domain, 1361-1456) from human PTP1E/PTPL1; experiment: Fluorescence binding affinity of peptide to PDZ2
APC C-terminal peptide = target: T2, APC C-terminal peptide (Homo sapiens); experiment: NMR titration
T2 chain: GSYLVTSV

Kd [1]: 10 µM
Molecule: CC(C)C[C@H](NC(=O)[C@H](Cc1ccc(O)cc1)NC(=O)[C@H](CO)NC(=O)CN)C(=O)N[C@H](C(=O)N[C@H](C(=O)N[C@@H](CO)C(=O)N[C@H](C(=O)O)C(C)C)[C@@H](C)O)C(C)C [APC] (H-GSYLVTSV-OH)

Kd [2]: 10 µM
Molecule: CC(=O)N[C@@H](CCC(=O)O)C(=O)N[C@@H](CC(N)=O)C(=O)N[C@@H](CCC(=O)O)C(=O)N[C@@H](CCC(N)=O)C(=O)N[C@H](C(=O)N[C@@H](CO)C(=O)N[C@@H](C)C(=O)N[C@H](C(=O)O)C(C)C)C(C)C [RA-GEF2] (Ac-ENEQVSAV-OH)

Kd (APC C-terminal peptide): 10 µM
B1: PTP1E (PTPL1) PDZ2 1361-1456 (protein)
chain: PKPGDIFEVELAKNDNSLGISVTGGVNTSVRHGGIYVKAVIPQGAAESDGRIHKGDRVLAVNGVSLEGATHKQAVETLRNTGQVVHLLLEKGQSPT

Source: PMC3001272 (Biochemistry, 2010)
